# Reference: article PMC12171725 (RSC Advances, 2025)
# Key:
# [1] = system: Acinetobacter baumannii AB5075; assay: MIC by broth microdilution; type: cell-based; conditions: AB5075, read-out: MIC A. baumannii AB5075, broth microdilution, 37 °C, 18–20 hours
# [2] = system: methicillin-resistant Staphylococcus aureus (MRSA USA300); assay: MIC by broth microdilution; type: cell-based; conditions: MRSA|USA300, read-out: MIC S. aureus USA300
# In short: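 MRSA USA300 was grown overnight at 37 °C on tryptone soy agar, adjusted to 0.5 McFarland, then diluted in cation-adjusted Mueller-Hinton broth to ∼5 × 10^5 CFU ml−1. […] Plates were incubated aerobically at 37 °C for 18–20 h, following CLSI broth microdilution.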
# MTT cytotoxicity assay = type: cell-based; conditions: human, HEK293 cells (human embryonic kidney cell line)
# erythrocytes = assay: Hemolysis; type: cell-based; conditions: LC lytic concentration 30%
# MRSA USA300 biofilms = assay: Disruption of mature MRSA biofilms; type: cell-based, Staphylococcus aureus; conditions: at 4× MIC
SMILES,MIC [1] [µg/mL],MIC [2] [µg/mL],IC50 (MTT cytotoxicity assay) [µM],Hemolysis LC (erythrocytes) [mg/mL],percentage of biofilm disruption relative to untreated controls (MRSA USA300 biofilms)
"CCNS(=O)(=O)c1ccc(-n2nnc(C(C)=NNC(=N)N)c2C)cc1 [Compound 17, 2-(1-(1-(4-(N-Ethylsulfamoyl)phenyl)-5-methyl-1H-1,2,3-triazol-4-yl)ethylidene)hydrazine-1-carboximidamide]",> 64,> 64,–,–,–
"CCCCNS(=O)(=O)c1ccc(-n2nnc(C(C)=NNC(=N)N)c2C)cc1 [Compound 18, 2-(1-(1-(4-(N-Butylsulfamoyl)phenyl)-5-methyl-1H-1,2,3-triazol-4-yl)ethylidene)hydrazine-1-carboximidamide]",> 64,> 64,–,–,–
"CCCCCCNS(=O)(=O)c1ccc(-n2nnc(C(C)=NNC(=N)N)c2C)cc1 [Compound 20, 2-(1-(1-(4-(N-Hexylsulfamoyl)phenyl)-5-methyl-1H-1,2,3-triazol-4-yl)ethylidene)hydrazine-1-carboximidamide]",16,16,–,–,–
"CCCCCCCCNS(=O)(=O)c1ccc(-n2nnc(C(C)=NNC(=N)N)c2C)cc1 [Compound 22, 2-(1-(5-Methyl-1-(4-(N-octylsulfamoyl)phenyl)-1H-1,2,3-triazol-4-yl)ethylidene)hydrazine-1-carboximidamide]",64,64,–,–,–
"CCCCCCCCCNS(=O)(=O)c1ccc(-n2nnc(C(C)=NNC(=N)N)c2C)cc1 [Compound 23, 2-(1-(5-Methyl-1-(4-(N-nonylsulfamoyl)phenyl)-1H-1,2,3-triazol-4-yl)ethylidene)hydrazine-1-carboximidamide]",64,–,52.4,>10,70–80%
"CN[C@H](CC(C)C)C(=O)N[C@H]1C(=O)N[C@@H](CC(N)=O)C(=O)N[C@H]2C(=O)N[C@H]3C(=O)N[C@H](C(=O)N[C@H](C(=O)O)c4cc(O)cc(O)c4-c4cc3ccc4O)[C@H](O)c3ccc(c(Cl)c3)Oc3cc2cc(c3O[C@@H]2O[C@H](CO)[C@@H](O)[C@H](O)[C@H]2O[C@H]2C[C@](C)(N)[C@H](O)[C@H](C)O2)Oc2ccc(cc2Cl)[C@H]1O [Vancomycin, reference compound]",–,1,–,–,–
